Values after ≈ are worked out from the molar mass of the structure shown. Active and inactive are the calls of the source. The rule behind the calls is not given here.
Columns and labels:
Type in all cases: functional
Pichia kudriavzevii [1] = test: Antifungal activity against Candida krusei ATCC 6258 after 48 hrs by microdilution method; settings: for MIC80: ATCC 6258, 48 h
How it was run: (§1)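 Yeasts held on Sabouraud dextrose agar. MIC by NCCLS M27-A broth microdilution in RPMI 1640 with L-glutamine, buffered with 0.165 M MOPS to pH 7.0. Compounds in DMSO (≤2% final), twofold dilutions 500–0.48. Final inoculum 5 × 10³ ± 0.2 cfu mL⁻¹. Incubated at 35 °C; absorbance at 540 nm read at 24 and 48 h. MIC is 80% growth inhibition versus control; run twice in duplicate.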

Candida parapsilosis [2] = test: Antifungal activity against Candida parapsilosis ATCC 22019 after 24 hrs by microdilution method; settings: for MIC80: Lodderomyces parapsilosis, ATCC 22019, 24 h; how it was run: as §1
Aspergillus fumigatus [3] = test: Antifungal activity against Aspergillus fumigatus 231 after 24 hrs by microdilution method; settings: for MIC80: Aspergillus fumigatus, 231, 24 h
How it was run: (§2)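 Filamentous strains held on Sabouraud dextrose agar. NCCLS M27-A broth microdilution in RPMI 1640 with L-glutamine and 0.165 M MOPS, pH 7.0. DMSO diluent ≤2% final; twofold dilutions 500–0.48. Inoculum 5 × 10³ ± 0.2 cfu mL⁻¹ final.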

Candida albicans [4] = test: Antifungal activity against Candida albicans ATCC 44859 after 24 hrs by microdilution method; settings: for MIC80: ATCC 44859, 24 h; how it was run: as §1
Lichtheimia corymbifera [5] = test: Antifungal activity against Absidia corymbifera 272 after 48 hrs by microdilution method; settings: for MIC80: Lichtheimia corymbifera, 272, 48 h; how it was run: as §2
Trichosporon beigelii [6] = test: Antifungal activity against Trichosporon beigelii 1188 after 48 hrs by microdilution method; settings: for MIC80: Trichosporon beigelii, 1188, 48 h; how it was run: as §1
Nakaseomyces glabratus [7] = test: Antifungal activity against Candida glabrata 20/I after 48 hrs by microdilution method; how it was run: as §1
Candida parapsilosis [8] = test: Antifungal activity against Candida parapsilosis ATCC 22019 after 48 hrs by microdilution method; settings: for MIC80: Lodderomyces parapsilosis, ATCC 22019, 48 h; how it was run: as §1
Pichia kudriavzevii [9] = test: Antifungal activity against Candida krusei ATCC 6258 after 24 hrs by microdilution method; settings: for MIC80: ATCC 6258, 24 h; how it was run: as §1
Clavispora lusitaniae [10] = test: Antifungal activity against Candida lusitaniae 2446/I after 24 hrs by microdilution method; how it was run: as §1
Pichia kudriavzevii [11] = test: Antifungal activity against Candida krusei E28 after 24 hrs by microdilution method; settings: for MIC80: E28, 24 h; how it was run: as §1
Nakaseomyces glabratus [12] = test: Antifungal activity against Candida glabrata 20/I after 24 hrs by microdilution method; how it was run: as §1
Trichosporon beigelii [13] = test: Antifungal activity against Trichosporon beigelii 1188 after 24 hrs by microdilution method; settings: for MIC80: Trichosporon beigelii, 1188, 24 h; how it was run: as §1
Clavispora lusitaniae [14] = test: Antifungal activity against Candida lusitaniae 2446/I after 48 hrs by microdilution method; how it was run: as §1
Candida tropicalis [15] = test: Antifungal activity against Candida tropicalis 156 after 24 hrs by microdilution method; settings: for MIC80: Candida tropicalis, 156, 24 h; how it was run: as §1
Candida tropicalis [16] = test: Antifungal activity against Candida tropicalis 156 after 48 hrs by microdilution method; settings: for MIC80: Candida tropicalis, 156, 48 h; how it was run: as §1
Candida albicans [17] = test: Antifungal activity against Candida albicans ATCC 44859 after 48 hrs by microdilution method; settings: for MIC80: ATCC 44859, 48 h; how it was run: as §1
Aspergillus fumigatus [18] = test: Antifungal activity against Aspergillus fumigatus 231 after 48 hrs by microdilution method; settings: for MIC80: Aspergillus fumigatus, 231, 48 h; how it was run: as §2
Candida albicans [19] = test: Antifungal activity against Candida albicans ATCC 90028 after 48 hrs by microdilution method; settings: for MIC80: ATCC 90028, 48 h; how it was run: as §1
[20] = test system: Trichophyton mentagrophytes; test: Antifungal activity against Trichophyton mentagrophytes 445 after 72 hrs by microdilution method; settings: for MIC80: Trichophyton mentagrophytes, 445, 72 h
How it was run: (§3)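 Dermatophyte held on Sabouraud dextrose agar. M27-A microdilution in MOPS-buffered (0.165 M, pH 7.0) RPMI 1640 with L-glutamine. DMSO ≤2% final; twofold dilutions 500–0.48. Inoculum 5 × 10³ ± 0.2 cfu mL⁻¹ final. Incubated at 35 °C; MIC read visually at 72 and 120 h as 80% inhibition of control growth; determined twice in duplicate.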

Pichia kudriavzevii [21] = test: Antifungal activity against Candida krusei E28 after 48 hrs by microdilution method; settings: for MIC80: E28, 48 h; how it was run: as §1
Lichtheimia corymbifera [22] = test: Antifungal activity against Absidia corymbifera 272 after 24 hrs by microdilution method; settings: for MIC80: Lichtheimia corymbifera, 272, 24 h; how it was run: as §2
Candida albicans [23] = test: Antifungal activity against Candida albicans ATCC 90028 after 24 hrs by microdilution method; settings: for MIC80: ATCC 90028, 24 h; how it was run: as §1
[24] = test system: Trichophyton mentagrophytes; test: Antifungal activity against Trichophyton mentagrophytes 445 after 120 hrs by microdilution method; how it was run: as §3

Compound: OC(Cn1cncn1)(Cn1cncn1)c1ccc(F)cc1F [FLUCONAZOLE]
- MIC80 (Pichia kudriavzevii [1]): > 50 µM
- MIC80 (Candida parapsilosis [2]): 6.5 µM (≈ 1.99 µg/mL)
- MIC80 (Aspergillus fumigatus [3]): > 50 µM
- MIC80 (Candida albicans [4]): 1 µM (≈ 0.306 µg/mL)
- MIC80 (Lichtheimia corymbifera [5]): > 50 µM
- MIC80 (Trichosporon beigelii [6]): 9 µM (≈ 2.76 µg/mL)
- MIC80 (Nakaseomyces glabratus [7]): > 50 µM
- MIC80 (Candida parapsilosis [8]): 13 µM (≈ 3.98 µg/mL)
- MIC80 (Pichia kudriavzevii [9]): > 50 µM
- MIC80 (Clavispora lusitaniae [10]): 3.3 µM (≈ 1.01 µg/mL)
- MIC80 (Pichia kudriavzevii [11]): > 50 µM
- MIC80 (Nakaseomyces glabratus [12]): 22 µM (≈ 6.74 µg/mL)
- MIC80 (Trichosporon beigelii [13]): 4 µM (≈ 1.23 µg/mL)
- MIC80 (Clavispora lusitaniae [14]): 3.3 µM (≈ 1.01 µg/mL)
- MIC80 (Candida tropicalis [15]): 3 µM (≈ 0.919 µg/mL)
- MIC80 (Candida tropicalis [16]): 5 µM (≈ 1.53 µg/mL)
- MIC80 (Candida albicans [17]): 2 µM (≈ 0.613 µg/mL)
- MIC80 (Aspergillus fumigatus [18]): > 50 µM
- MIC80 (Candida albicans [19]): 3.3 µM (≈ 1.01 µg/mL)
- MIC80 [20]: 17 µM (≈ 5.21 µg/mL)
- MIC80 (Pichia kudriavzevii [21]): > 50 µM
- MIC80 (Lichtheimia corymbifera [22]): > 50 µM
- MIC80 (Candida albicans [23]): 0.8 µM (≈ 0.245 µg/mL)

Compound: O=C1CCC=C1c1ccc(Cl)c(Cl)c1
- Activity (Pichia kudriavzevii [1]): inactive
- Activity (Candida parapsilosis [2]): inactive
- Activity (Aspergillus fumigatus [3]): inactive
- Activity (Candida albicans [4]): inactive
- Activity (Lichtheimia corymbifera [5]): inactive
- Activity (Trichosporon beigelii [6]): inactive
- Activity (Candida parapsilosis [8]): inactive
- Activity (Pichia kudriavzevii [9]): inactive
- Activity (Clavispora lusitaniae [10]): inactive
- Activity (Pichia kudriavzevii [11]): inactive
- Activity (Trichosporon beigelii [13]): inactive
- Activity [24]: inactive
- Activity (Clavispora lusitaniae [14]): inactive
- Activity (Candida tropicalis [15]): inactive
- Activity (Candida tropicalis [16]): inactive
- Activity (Candida albicans [17]): inactive
- Activity (Aspergillus fumigatus [18]): inactive
- Activity (Candida albicans [19]): inactive
- Activity [20]: inactive
- Activity (Pichia kudriavzevii [21]): inactive
- Activity (Lichtheimia corymbifera [22]): inactive
- Activity (Candida albicans [23]): inactive

Compound: CC(=O)OCC/C=C1/C=C(c2ccc(Br)cc2)C(=O)O1
- MIC80 (Pichia kudriavzevii [1]): > 500 µM
- MIC80 (Candida parapsilosis [2]): 250 µM (≈ 84.3 µg/mL)
- MIC80 (Aspergillus fumigatus [3]): > 500 µM
- MIC80 (Candida albicans [4]): 15.6 µM (≈ 5.27 µg/mL)
- MIC80 (Lichtheimia corymbifera [5]): 250 µM (≈ 84.3 µg/mL)
- MIC80 (Trichosporon beigelii [6]): > 500 µM
- MIC80 (Nakaseomyces glabratus [7]): > 500 µM
- MIC80 (Candida parapsilosis [8]): > 500 µM
- MIC80 (Pichia kudriavzevii [9]): 500 µM (≈ 169 µg/mL)
- MIC80 (Clavispora lusitaniae [10]): > 500 µM
- MIC80 (Pichia kudriavzevii [11]): 500 µM (≈ 169 µg/mL)
- MIC80 (Nakaseomyces glabratus [12]): 250 µM (≈ 84.3 µg/mL)
- MIC80 (Trichosporon beigelii [13]): > 500 µM
- MIC80 ([24]; Trichophyton mentagrophytes, 445, 120 h): 15.6 µM (≈ 5.27 µg/mL)
- MIC80 (Clavispora lusitaniae [14]): > 500 µM
- MIC80 (Candida tropicalis [15]): > 500 µM
- MIC80 (Candida tropicalis [16]): > 500 µM
- MIC80 (Candida albicans [17]): 500 µM (≈ 169 µg/mL)
- MIC80 (Aspergillus fumigatus [18]): > 500 µM
- MIC80 (Candida albicans [19]): > 500 µM
- MIC80 [20]: 15.6 µM (≈ 5.27 µg/mL)
- MIC80 (Pichia kudriavzevii [21]): > 500 µM
- MIC80 (Lichtheimia corymbifera [22]): 250 µM (≈ 84.3 µg/mL)
- MIC80 (Candida albicans [23]): > 500 µM
